This is an account of results in ChEMBL document CHEMBL3763072, “Structure activity relationship studies on chemically non-reactive glycine sulfonamide inhibitors of diacylglycerol lipase” (Bioorg Med Chem, 2016).

Data set [1] has as its target T1, Diacylglycerol lipase-alpha (Homo sapiens, UniProt Q9Y4D2).
T1 sequence (Q9Y4D2 whole entry): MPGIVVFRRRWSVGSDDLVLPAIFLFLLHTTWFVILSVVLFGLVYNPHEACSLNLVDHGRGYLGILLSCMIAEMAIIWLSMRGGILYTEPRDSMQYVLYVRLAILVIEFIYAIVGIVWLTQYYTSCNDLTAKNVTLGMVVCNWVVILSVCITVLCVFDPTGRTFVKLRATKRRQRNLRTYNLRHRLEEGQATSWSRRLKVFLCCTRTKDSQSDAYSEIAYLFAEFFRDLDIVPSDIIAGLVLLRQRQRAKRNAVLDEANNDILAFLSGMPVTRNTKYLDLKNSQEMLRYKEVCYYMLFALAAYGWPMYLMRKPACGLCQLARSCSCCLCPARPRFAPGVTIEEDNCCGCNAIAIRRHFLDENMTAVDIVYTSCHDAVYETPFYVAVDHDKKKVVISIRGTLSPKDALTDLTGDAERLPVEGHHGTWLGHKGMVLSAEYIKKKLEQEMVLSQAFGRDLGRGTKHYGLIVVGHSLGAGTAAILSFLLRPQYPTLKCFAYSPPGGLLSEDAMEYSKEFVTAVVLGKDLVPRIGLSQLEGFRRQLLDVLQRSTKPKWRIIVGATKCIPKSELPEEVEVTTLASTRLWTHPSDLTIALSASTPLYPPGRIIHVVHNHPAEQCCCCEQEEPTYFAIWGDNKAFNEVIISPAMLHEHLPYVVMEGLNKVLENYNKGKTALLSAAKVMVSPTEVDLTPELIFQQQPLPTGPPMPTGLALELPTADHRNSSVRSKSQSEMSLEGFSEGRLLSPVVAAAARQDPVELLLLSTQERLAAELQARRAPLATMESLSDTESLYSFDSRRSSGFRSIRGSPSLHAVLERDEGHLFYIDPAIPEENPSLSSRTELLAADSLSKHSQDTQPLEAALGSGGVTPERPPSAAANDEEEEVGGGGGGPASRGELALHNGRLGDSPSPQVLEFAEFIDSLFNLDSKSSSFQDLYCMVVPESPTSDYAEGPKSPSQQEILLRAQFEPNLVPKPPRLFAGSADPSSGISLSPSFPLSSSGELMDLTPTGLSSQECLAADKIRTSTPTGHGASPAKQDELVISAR
The data set can be described thus: Inhibition of full length human C-terminal HA-tagged DAGLalpha expressed in HEK293 cell membrane using DAG as substrate incubated for 20 mins by LC-MS analysis. It counts as cell-based. An outline of the steps: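 Cell-free DAGL-α enzyme assay run at pH 6.5. IC50 values are reported, with replicate counts (n) given per value.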

Data set [2] has as its target T1, Diacylglycerol lipase-alpha. The data set is described as follows: Inhibition of full length human C-terminal HA-tagged DAGLalpha expressed in HEK293 cells using DAG as substrate assessed as reduction in intracellular 2-AG level incubated for 20 mins by LC-MS analysis. The format is cell-based.
Data set [3] concerns the target T2, Diacylglycerol lipase-alpha (Homo sapiens) (UniProt Q9Y4D2).
T2 sequence (whole entry): T1 sequence (Q9Y4D2 whole entry)
The data set can be described thus: Ratio of IC50 for full length human C-terminal HA-tagged DAGLalpha expressed in HEK293 cells assessed as reduction in intracellular 2-AG level to IC50 for full length human C-terminal HA-tagged DAGLalpha expressed in HEK293 cell membrane. It counts as cell-based.

The next data set has as its target Cytochrome P450 3A4 (Homo sapiens, UniProt P08684). The data set is described as follows: Inhibition of CYP3A4 in human liver microsomes using midazolam as substrate incubated for 5 mins by LC-MS analysis.
In the next data set the target is Cytochrome P450 2D6 (Homo sapiens, UniProt P10635). The data set can be described thus: Inhibition of CYP2D6 in human liver microsomes using dextromethorphan as substrate incubated for 7 mins by LC-MS analysis. In general terms: Liver microsomes are a subcellular fraction often used to study metabolism.
Sequence of Cytochrome P450 2D6 (P10635 whole entry): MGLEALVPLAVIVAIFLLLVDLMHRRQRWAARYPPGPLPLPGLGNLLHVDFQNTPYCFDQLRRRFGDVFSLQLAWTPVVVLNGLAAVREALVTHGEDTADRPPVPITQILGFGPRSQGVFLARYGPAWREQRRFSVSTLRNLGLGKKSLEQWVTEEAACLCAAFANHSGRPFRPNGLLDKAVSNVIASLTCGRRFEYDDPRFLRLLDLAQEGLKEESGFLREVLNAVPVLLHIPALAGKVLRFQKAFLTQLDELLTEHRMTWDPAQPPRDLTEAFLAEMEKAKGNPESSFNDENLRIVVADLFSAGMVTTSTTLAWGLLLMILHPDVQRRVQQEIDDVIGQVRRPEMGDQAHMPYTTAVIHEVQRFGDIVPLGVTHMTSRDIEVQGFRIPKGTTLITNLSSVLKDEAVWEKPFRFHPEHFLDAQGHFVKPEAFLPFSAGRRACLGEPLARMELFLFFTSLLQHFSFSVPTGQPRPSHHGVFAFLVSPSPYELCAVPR
A further data set concerns the target Cytochrome P450 2C9 (Homo sapiens, UniProt P11712). The data set is described as follows: Inhibition of CYP2C9 in human liver microsomes using diclofenac as substrate incubated for 10 mins by LC-MS analysis.
Data set [4] can be described thus: Metabolic stability in human liver microsomes assessed as residual compound at 3 uM preincubated for 2 mins followed by NADPH addition measured after 10 mins by LC-MS analysis. The format is ADME. The following applies: read-out: Stability.
In the next data set the target is Cytochrome P450 2C19 (Homo sapiens, UniProt P33261). The data set can be described thus: Inhibition of CYP2C19 in human liver microsomes using (S)-mephenytoin as substrate incubated for 5 mins by LC-MS analysis.
Sequence of Cytochrome P450 2C19 (P33261 whole entry): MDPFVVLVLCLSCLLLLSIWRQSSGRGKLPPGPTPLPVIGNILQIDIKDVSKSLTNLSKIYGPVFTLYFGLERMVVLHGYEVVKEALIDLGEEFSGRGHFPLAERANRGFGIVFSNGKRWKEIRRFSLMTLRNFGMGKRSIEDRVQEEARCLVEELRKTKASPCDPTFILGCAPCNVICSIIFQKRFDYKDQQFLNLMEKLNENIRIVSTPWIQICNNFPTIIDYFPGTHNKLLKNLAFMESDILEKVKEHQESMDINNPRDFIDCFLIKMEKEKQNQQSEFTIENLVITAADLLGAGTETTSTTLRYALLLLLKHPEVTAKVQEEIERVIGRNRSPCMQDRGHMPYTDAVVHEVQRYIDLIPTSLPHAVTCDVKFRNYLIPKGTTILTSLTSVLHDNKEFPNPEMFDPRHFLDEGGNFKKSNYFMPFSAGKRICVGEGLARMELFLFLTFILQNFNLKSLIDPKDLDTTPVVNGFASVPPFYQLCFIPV
A short description of data set [5]: Metabolic stability in rat liver microsomes assessed as residual compound at 3 uM preincubated for 2 mins followed by NADPH addition measured after 10 mins by LC-MS analysis. The format is ADME. As to conditions: read-out: Stability.
The target in data set [6] is Voltage-gated inwardly rectifying potassium channel KCNH2 (Homo sapiens, UniProt Q12809). The data set can be described thus: Inhibition of human ERG expressed in HEK293 cells by thallium flux assay.
Sequence of Voltage-gated inwardly rectifying potassium channel KCNH2 (Q12809 whole entry): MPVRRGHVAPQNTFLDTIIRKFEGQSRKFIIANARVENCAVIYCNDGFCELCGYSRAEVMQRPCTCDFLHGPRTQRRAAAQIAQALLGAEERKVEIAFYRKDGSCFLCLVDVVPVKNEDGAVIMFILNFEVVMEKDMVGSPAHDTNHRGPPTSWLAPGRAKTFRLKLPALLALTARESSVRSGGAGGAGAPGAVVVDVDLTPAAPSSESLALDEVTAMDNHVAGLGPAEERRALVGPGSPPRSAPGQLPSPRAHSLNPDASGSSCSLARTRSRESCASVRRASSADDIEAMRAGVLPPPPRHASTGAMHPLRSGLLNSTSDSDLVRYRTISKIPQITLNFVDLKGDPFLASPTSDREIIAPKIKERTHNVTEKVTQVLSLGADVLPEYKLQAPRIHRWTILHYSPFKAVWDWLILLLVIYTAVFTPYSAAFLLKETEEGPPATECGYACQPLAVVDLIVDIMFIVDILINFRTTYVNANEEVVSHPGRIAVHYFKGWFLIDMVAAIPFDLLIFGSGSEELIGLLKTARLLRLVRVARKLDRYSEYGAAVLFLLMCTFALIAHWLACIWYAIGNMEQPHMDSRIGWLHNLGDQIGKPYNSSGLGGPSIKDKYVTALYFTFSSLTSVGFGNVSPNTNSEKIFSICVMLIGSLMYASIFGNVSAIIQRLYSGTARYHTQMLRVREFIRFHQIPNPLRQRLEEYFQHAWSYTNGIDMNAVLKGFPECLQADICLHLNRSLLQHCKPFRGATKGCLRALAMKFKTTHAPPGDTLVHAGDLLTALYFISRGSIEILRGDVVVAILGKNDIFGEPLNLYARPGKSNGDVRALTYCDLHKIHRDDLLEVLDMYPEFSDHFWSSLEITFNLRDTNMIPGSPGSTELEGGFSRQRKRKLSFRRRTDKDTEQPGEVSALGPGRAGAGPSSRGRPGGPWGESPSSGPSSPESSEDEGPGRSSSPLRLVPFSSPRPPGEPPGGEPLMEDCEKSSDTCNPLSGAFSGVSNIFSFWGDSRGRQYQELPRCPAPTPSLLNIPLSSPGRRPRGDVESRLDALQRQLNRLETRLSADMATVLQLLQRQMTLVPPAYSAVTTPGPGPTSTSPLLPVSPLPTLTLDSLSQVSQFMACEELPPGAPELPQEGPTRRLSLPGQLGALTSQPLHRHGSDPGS
The subject of a further data set is HEK293. The data set can be described thus: Selectivity ratio of IC50 for full length human C-terminal HA-tagged DAGLalpha expressed in HEK293 cell membrane to IC50 for DAGLbeta (unknown origin). The format is cell-based.
In data set [7] the target is T3, Diacylglycerol lipase-beta (Homo sapiens, UniProt Q8NCG7).
T3 sequence (Q8NCG7 whole entry): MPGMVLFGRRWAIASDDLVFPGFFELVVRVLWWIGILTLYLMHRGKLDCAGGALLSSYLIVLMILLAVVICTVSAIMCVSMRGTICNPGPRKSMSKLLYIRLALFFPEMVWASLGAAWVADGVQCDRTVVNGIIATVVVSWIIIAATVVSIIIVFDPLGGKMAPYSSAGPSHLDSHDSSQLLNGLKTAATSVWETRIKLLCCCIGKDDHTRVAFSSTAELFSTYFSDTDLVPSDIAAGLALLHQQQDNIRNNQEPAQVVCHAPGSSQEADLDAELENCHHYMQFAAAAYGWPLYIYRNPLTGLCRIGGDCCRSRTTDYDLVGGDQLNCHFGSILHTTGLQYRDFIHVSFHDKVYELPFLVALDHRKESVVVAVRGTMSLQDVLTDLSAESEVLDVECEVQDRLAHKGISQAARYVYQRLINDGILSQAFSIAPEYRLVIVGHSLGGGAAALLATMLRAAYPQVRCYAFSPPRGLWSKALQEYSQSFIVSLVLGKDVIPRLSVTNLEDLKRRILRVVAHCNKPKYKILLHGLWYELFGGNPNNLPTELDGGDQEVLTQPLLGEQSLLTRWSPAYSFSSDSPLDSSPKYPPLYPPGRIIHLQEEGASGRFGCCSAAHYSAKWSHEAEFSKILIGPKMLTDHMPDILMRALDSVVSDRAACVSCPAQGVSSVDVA
The data set can be described thus: Inhibition of DAGLbeta (unknown origin).

Data set [8] addresses T4, Monoglyceride lipase (Homo sapiens) (UniProt Q99685).
T4 sequence (whole entry): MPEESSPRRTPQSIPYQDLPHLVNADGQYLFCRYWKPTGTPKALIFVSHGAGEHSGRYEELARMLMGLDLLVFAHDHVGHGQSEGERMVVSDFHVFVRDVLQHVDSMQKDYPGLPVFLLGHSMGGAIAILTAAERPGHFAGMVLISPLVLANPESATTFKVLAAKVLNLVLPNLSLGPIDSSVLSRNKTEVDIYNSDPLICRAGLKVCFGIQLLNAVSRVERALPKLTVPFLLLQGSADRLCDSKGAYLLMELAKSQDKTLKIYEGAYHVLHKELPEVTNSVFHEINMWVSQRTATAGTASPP
The data set can be described thus: Inhibition of MAGL (unknown origin) at 30 uM.

Data set [9] deals with T5, Pancreatic triacylglycerol lipase (Sus scrofa) (UniProt P00591).
T5 sequence (whole entry): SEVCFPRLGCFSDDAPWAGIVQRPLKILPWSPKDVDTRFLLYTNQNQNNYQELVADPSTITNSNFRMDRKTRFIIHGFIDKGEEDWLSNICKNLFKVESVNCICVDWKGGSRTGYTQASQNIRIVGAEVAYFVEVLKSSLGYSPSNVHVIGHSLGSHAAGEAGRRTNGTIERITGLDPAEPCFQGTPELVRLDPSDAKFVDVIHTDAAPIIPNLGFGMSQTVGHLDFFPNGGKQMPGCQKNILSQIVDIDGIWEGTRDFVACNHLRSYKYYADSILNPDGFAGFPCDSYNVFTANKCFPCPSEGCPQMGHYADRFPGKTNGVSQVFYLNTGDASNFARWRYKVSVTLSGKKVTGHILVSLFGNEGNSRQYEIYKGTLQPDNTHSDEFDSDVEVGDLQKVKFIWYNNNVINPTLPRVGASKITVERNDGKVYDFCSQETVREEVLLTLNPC
The data set is described as follows: Inhibition of porcine pancreatic lipase at 30 uM.

The next data set is described as follows: physchem. As to conditions: octanol/phosphate buffer, pH 7.4.
Data set [10] in a line: Dissociation constant, pKa of compound at pH 2 to […] by spectrophotometric titration method. It counts as physicochemical.
A short description of data set [11]: Metabolic stability in mouse liver microsomes assessed as residual compound at 3 uM preincubated for 2 mins followed by NADPH addition measured after 10 mins by LC-MS analysis. The format is ADME. The following applies: read-out: Stability.
For a further data set, the system named is Mus musculus. The data set is described as follows: In vivo inhibition of DAGLalpha in ip dosed mouse assessed as reduction in 2-AG level in liver. It counts as functional, organism-based.

The source made the active and inactive calls. The rule behind the calls is not given here.

Sequence of Cytochrome P450 3A4 (P08684 whole entry): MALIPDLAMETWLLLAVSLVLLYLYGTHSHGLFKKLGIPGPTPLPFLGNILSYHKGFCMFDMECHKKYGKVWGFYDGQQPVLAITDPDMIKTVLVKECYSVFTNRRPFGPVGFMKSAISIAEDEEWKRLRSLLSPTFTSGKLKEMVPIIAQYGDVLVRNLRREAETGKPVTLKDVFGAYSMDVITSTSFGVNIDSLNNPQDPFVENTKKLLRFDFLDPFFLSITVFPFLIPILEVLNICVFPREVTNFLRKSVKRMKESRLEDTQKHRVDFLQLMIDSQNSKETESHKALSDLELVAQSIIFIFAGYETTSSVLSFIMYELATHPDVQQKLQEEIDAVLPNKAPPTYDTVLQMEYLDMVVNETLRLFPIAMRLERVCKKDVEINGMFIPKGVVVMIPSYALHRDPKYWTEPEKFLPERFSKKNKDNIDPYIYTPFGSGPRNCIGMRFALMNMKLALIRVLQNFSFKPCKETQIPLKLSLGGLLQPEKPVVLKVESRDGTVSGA
Sequence of Cytochrome P450 2C9 (P11712 whole entry): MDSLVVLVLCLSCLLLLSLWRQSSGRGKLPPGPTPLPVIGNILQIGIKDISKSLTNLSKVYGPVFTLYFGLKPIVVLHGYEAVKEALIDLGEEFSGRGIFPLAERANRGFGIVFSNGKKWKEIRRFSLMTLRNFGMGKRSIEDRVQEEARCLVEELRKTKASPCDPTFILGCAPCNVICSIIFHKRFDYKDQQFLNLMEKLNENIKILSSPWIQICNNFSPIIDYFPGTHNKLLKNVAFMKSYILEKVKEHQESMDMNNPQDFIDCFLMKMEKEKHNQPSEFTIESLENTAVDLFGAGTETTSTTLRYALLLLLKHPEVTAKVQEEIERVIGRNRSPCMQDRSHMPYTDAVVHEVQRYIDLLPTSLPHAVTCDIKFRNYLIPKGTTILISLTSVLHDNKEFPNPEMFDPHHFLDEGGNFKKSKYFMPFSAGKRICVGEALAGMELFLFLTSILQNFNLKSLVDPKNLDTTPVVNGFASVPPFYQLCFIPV

The IC50 is the concentration at which inhibition is half-maximal. As for `C[C@H](c1ccc(-c2ccc(Cl)cc2Cl)cc1)N(CC(=O)O)S(=O)(=O)c1ccc(OC(F)F)cc1`, the figures for the half-inhibitory concentration (IC50) in [1] and in [2] were 19 nM and 100 nM, respectively. Besides, the Ratio IC50 in data set [3] turned out to be 5.

As to `O=C(O)CN(Cc1cccc(-c2ccccc2OC(F)(F)F)c1)S(=O)(=O)c1ccc(OC(F)F)cc1`, the concentration for half-maximal inhibition (IC50) was 17 nM in data set [1]; 30000 nM against Cytochrome P450 3A4; 40000 nM at Cytochrome P450 2D6; 40000 nM at Cytochrome P450 2C9; 40000 nM on Cytochrome P450 2C19; 60 nM in [2]. The compound also gave a half-maximal inhibitory concentration (IC50) in [6] of 11000 nM. Also, the results for the remaining at 10 min, 3 µM in [4] and in data set [5] were 80% and 100%, respectively. Further, in data set [3], the Ratio IC50 is 4.

Regarding `C[C@@H](c1ccc(-c2ccc(Cl)cc2Cl)cc1)N(CC(=O)O)S(=O)(=O)c1ccc(OC(F)F)cc1`, in data set [1], the midpoint of inhibition, the IC50, lay at 18 nM.

In the case of `O=C(O)CN(C1(c2ccc(-c3ccc(Cl)cc3Cl)cc2)CCC1)S(=O)(=O)c1ccc(OC(F)F)cc1`, the IC50 in data set [1] is 6 nM; in [7], 146 nM; in data set [2], 88 nM. For the same compound, the Ratio IC50 was determined as 24 with HEK293 and 15 in data set [3]. For the same compound, the inhibition entry in data set [8] and in data set [9] was “inactive” each time.

Consider `O=C(O)CN(C1(c2cccc(-c3ccc(Cl)cc3Cl)c2)CCC1)S(=O)(=O)c1ccc(Cl)c(Cl)c1`, for which the inhibition entry in data set [8] was “inactive”.

With `O=C(O)CN(C1(c2cccc(-c3cc(Cl)cc(Cl)c3)c2)CCC1)S(=O)(=O)c1ccccc1Cl`, in data set [1], the half-maximal inhibitory concentration (IC50) worked out at 510 nM.

For `O=C(O)CN(Cc1ccc(-c2ccc(Cl)cc2Cl)cc1)S(=O)(=O)c1ccc(OC(F)F)cc1`, the half-maximal inhibitory concentration (IC50) in [1] stood at 30 nM.

The term logD denotes lipophilicity at a set pH, counting ionised and neutral species. Lower therefore signals lower lipophilicity. Usually pKa stands for the pH at which an ionisable group is half protonated. In data set [1], `CC1(C)CCc2cc(S(=O)(=O)N(CC(=O)O)Cc3cccc4cccnc34)ccc2O1` had an IC50 of 13500 nM. Further, the log distribution coefficient (logD) in “physchem” came out at 0.5. In data set [10], the pKa turned out to be 2.

With `O=C(O)CN(C1(c2ccc(-c3ccccc3OC(F)(F)F)cc2)CCC1)S(=O)(=O)c1ccc(OC(F)F)cc1`, the remaining at 10 min, 3 µM in [4] was 78%; in [11] it was 100%; in data set [5], 100%. For the same compound, in data set [8], the inhibition entry was “inactive”.

Regarding `CC1(C)CCc2cc(S(=O)(=O)N(CC(=O)O)Cc3cccc(-c4ccccc4)c3)ccc2O1`, the results for the remaining at 10 min, 3 µM in data set [4], in data set [11] and in [5] were 77%, 87% and 67%, respectively.

For `O=C(O)CN(c1cccc(-c2cccc(Cl)c2Cl)c1)S(=O)(=O)c1ccc(OC(F)F)cc1`, the figures for the half-maximal inhibitory concentration (IC50) in data set [1], in data set [7] and in [2] were 2.4 nM, 40 nM and 14.3 nM, respectively. In addition, in the data set on Mus musculus, the inhibition entry was “Active”. The inhibition result in data set [8] is “inactive”.
